The test system of data set [1] is HepG2. In words: Inhibition of colony formation in human HepG2 cells at 2 uM incubated for 24 hrs measured after cell culturing for 15 days in normal medium by crystal violet staining based assay. The format is functional. The following applies: time 16.0 day. A digest of the protocol:
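500 HepG2, QGY-7703 or SMMC-7721 cells per well allowed to attach 24 h, exposed to DMSO or 2.0 µM for 24 h, then grown 15 days in plain medium. Colonies fixed 30 min in 4% paraformaldehyde, stained 15 min with 0.1% crystal violet, photographed and counted.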

The subject of the next data set is Mus musculus. In words: Induction of Nur77 expression in tumor tissue of BALB/c mouse xenografted with human HepG2 cells at 10 to 20 mg/kg/day, ip administered for 15 days by western blot analysis. The following applies: dose 10-20 mg/kg/day, time 15.0 day. (Xenograft models place foreign cells or tissue in a host animal.)
Data set [2] relates to HepG2. Description: Induction of autophagy in Nur77 knockout human HepG2 cells assessed as increase in GFP-LC3 puncta formation at 2 uM after 6 hrs by fluorescence microscopic method. The class given is functional, cell-based. A digest of the protocol: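 HepG2, or HepG2 and shNur77 HepG2, transfected with GFP-LC3, then given vehicle or 2.0 µM for 6 h; GFP-LC3 puncta visualised by fluorescence microscopy alongside phase-contrast images.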

The test system of data set [3] is HepG2. In words: Induction of endoplasmic reticulum stress in human HepG2 cells assessed as increase in bip expression at 2 uM measured after 1 to 4 hrs by Western blot analysis. The format is functional, cell-based. Conditions: time 1-4 hrs. A digest of the protocol: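 HepG2 exposed to 2.0 µM over a time course; Nur77, Bip, p-EIF2a, TRB3 and LC3 levels followed by Western blot of RIPA lysates.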
A general note: Immunoblotting shows a protein as a band on a membrane.

The target in data set [4] is T1, Nuclear receptor subfamily 4immunitygroup A member 1 (Homo sapiens, UniProt P22736). Description: Binding affinity to Nur77 ligand binding domain (unknown origin) assessed as dissociation constant by fluorescence titration based analysis. A digest of the protocol:
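Intrinsic tryptophan fluorescence quench: 1 μM Nur77-LBD titrated with 0–4 μM ligand in about 0.2 μM steps (20 points). After 30 min at room temperature, read at 25 °C, excitation 280 nm, emission 340 nm. KD fitted to a two-state 1:1 complex model.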

Data set [5] has as its system HepG2. Description: Antitumor activity against human HepG2 cells xenografted in BALB/c mouse assessed as sparser and vacuolated cells in tumor tissue at 10 to 20 mg/kg/day, ip for 15 days by hematoxylin and eosin staining based microscopic analysis. The class given is functional, organism-based. Conditions: dose 10-20 mg/kg/day, time 15.0 day. A digest of the protocol: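 H&E staining of 4% paraformaldehyde-fixed, paraffin-embedded 5 μm tumor slices from the HepG2 flank xenograft (male Balb/c nude mice, 10 or 20 mg/kg i.p. daily for 15 days, versus vehicle). Examined by light microscopy at 200, 400 and 1000×.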

In a further data set the test system is SMMC-7721. Description: Upregulation of Nur77 expression in human SMMC-7721 cells incubated for 6 hrs by Western blot analysis. The class given is functional, cell-based. Conditions: dose 0.5-2 µM. A digest of the protocol: (§1)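 HepG2, QGY-7703 and SMMC-7721 cells treated with the indicated concentrations for 6 h. HepG2 also given 2.0 µM over a time course. Lysis in RIPA with protease and phosphatase inhibitors; 40-80 µg protein by SDS-PAGE, nitrocellulose transfer. Membranes blocked with 5% milk, primary antibody overnight, HRP secondary, chemiluminescence. GAPDH as loading control.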

Data set [6] relates to HepG2. In words: Antitumor activity against human HepG2 cells xenografted in BALB/c mouse assessed as reduction in PCNA expression in tumor tissue at 10 to 20 mg/kg/day, ip for 15 days by western blot analysis. Conditions: dose 10-20 mg/kg/day, time 15.0 day. The class given is functional, organism-based. A digest of the protocol: (§2)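 HepG2 cells (5×10^6) injected subcutaneously into flanks of 4-week-old male Balb/c nude mice. At about 100 mm³, 15 mice were randomized to vehicle, 10 or 20 mg/kg i.p. once daily for 15 days. Tumors were then excised for immunostaining of paraffin sections (5 μm) or for western blot.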

The target of data set [7] is T1, Nuclear receptor subfamily 4immunitygroup A member 1. In words: Modulation of Nur77 in human HepG2 cells assessed as induction of Nur77 translocation into cytoplasm from nucleus by measuring increase in protein expression in cytoplasm at 2 uM by western blot analysis. The class given is subcellular. The following applies: filed as modulator, time 1-8 hrs, TDE = time-dependent effect. A digest of the protocol: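 HepG2 given 2.0 µM for set times; cells swollen 10 min on ice in HEPES/NaCl/EDTA/CaCl2/MgCl2 buffer, 0.1% NP40 added, spun 15000 rpm 3 min at 4 °C giving cytoplasmic supernatant; pellet extracted in RIPA. Fractions blotted for Nur77, with PARP (nuclear) and tubulin (cytoplasmic) as loading controls.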

The subject of data set [8] is HepG2. Description: Induction of apoptosis in human HepG2 cells transfected with shRNA assessed as necrotic cells at 2 uM incubated for 12 hrs by Annexin V-FITC/PI staining based flow cytometry (reference value: 0.15%). The format is functional. For orientation: Flow cytometry measures light scatter and fluorescence of single cells or particles in a stream.
The nature of data set [9]: Toxicity in BALB/c mouse xenografted with human HepG2 cells assessed as effect on body weight at 10 to 20 mg/kg/day, ip administered for 15 days. The class given is organism-based. The following applies: in vivo, 360 h, dose 10-20 mg/kg/day, time 15 day. A digest of the protocol:
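Male Balb/c mice, 4 weeks old, injected subcutaneously in the flank with 5×10^6 HepG2 cells. At about 100 mm³, 15 mice randomized into vehicle, 10 and 20 mg/kg groups. Dosed i.p. once daily for 15 days. Tumour size and body weight measured daily; mice euthanized at the end.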

Data set [10] concerns HepG2. Description: Induction of endoplasmic reticulum stress in human HepG2 cells assessed as increase in PDI protein expression at 2 uM incubated for 6 hrs by confocal microsocopic analysis. The format is functional, cell-based. A digest of the protocol:
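HepG2, or HepG2 plus shNur77 HepG2, treated with 2.0 µM for 6 h, fixed in 4% paraformaldehyde 20 min, permeabilised 0.1% Triton X-100, blocked in 5% BSA, stained with PDI antibody and imaged by confocal fluorescence microscopy.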

Data set [11] has as its system HepG2. In words: Antitumor activity against human HepG2 cells xenografted in BALB/c mouse assessed as induction of autophagy by measuring increase in Beclin1 level in tumor tissue at 10 to 20 mg/kg/day, ip administered for 15 days by western blot analysis. The following applies: dose 10-20 mg/kg/day, time 15.0 day. The class given is functional, organism-based. A digest of the protocol: as §2

A further data set concerns QGY-7703. Description: Upregulation of Nur77 expression in human QGY-7703 cells incubated for 6 hrs by Western blot analysis. Conditions: dose 0.5-2 µM. The class given is functional, cell-based. A digest of the protocol:
as §1

In data set [12] the test system is HepG2. In words: Antiproliferative activity against human HepG2 cells assessed as reduction in cell viability incubated for 48 hrs by MTT assay. The following applies: HepG2, 48 h. The format is functional, cell-based. A digest of the protocol:
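MTT assay after 48 h exposure at six concentrations, range chosen by cytotoxicity. Inhibition = (ODcontrol − ODtest)/ODcontrol × 100%; IC50 is the concentration halving OD versus untreated cells. Means ± SD of three independent determinations. HepG2 and SMMC-7721 grown in DMEM, QGY-7703 and LO2 in RPMI 1640, with 10% FBS at 37 °C.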

In data set [13] the test system is HepG2. Description: Antitumor activity against human HepG2 cells xenografted in BALB/c mouse assessed as tumor weight at 10 mg/kg/day, ip administered for 15 days (reference value: 0.86 +/- 0.18 g). Conditions: dose 20 mg/kg/day; time 15 day; in the assay text read “20 mg/kg/day” for “10 mg/kg/day”. The format is functional. A digest of the protocol:
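Subcutaneous flank xenograft of 5×10^6 HepG2 cells in 4-week-old male Balb/c nude mice. At about 100 mm³, 15 mice were randomized into three groups: vehicle, 10 or 20 mg/kg i.p. daily for 15 days. Tumor size was measured every day, and tumors were excised and weighed at the end.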

The text below walks through data of ChEMBL document CHEMBL4765399, “Design, synthesis, and biological evaluation of 5-((8-methoxy-2-methylquinolin-4-yl)amino)-1H-indole-2-carbohydrazide derivatives as novel Nur77 modulators” (Eur J Med Chem, 2020).

Activity calls are given as the source filed them. The rule behind the calls is not given here.

T1 sequence (P22736 whole entry, the tested form may be a part): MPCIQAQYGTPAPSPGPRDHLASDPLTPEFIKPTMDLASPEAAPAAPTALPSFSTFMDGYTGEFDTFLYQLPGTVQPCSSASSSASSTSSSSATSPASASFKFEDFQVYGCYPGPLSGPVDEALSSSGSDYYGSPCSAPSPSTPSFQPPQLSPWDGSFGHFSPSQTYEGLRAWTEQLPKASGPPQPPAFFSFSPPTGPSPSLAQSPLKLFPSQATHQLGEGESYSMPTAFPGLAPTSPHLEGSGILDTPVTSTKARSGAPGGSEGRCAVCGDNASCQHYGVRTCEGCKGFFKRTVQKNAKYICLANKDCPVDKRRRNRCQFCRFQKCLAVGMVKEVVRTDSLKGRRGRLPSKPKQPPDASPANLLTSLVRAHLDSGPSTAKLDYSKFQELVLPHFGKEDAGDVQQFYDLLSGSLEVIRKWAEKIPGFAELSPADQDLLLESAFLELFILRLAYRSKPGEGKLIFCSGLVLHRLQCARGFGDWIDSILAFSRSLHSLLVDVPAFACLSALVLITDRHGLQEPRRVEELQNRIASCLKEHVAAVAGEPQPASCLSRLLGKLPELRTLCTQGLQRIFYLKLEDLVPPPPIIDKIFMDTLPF

A word on the Kd: it is a measure of binding affinity in units of concentration. A word on the IC50: it is the midpoint of a concentration-inhibition curve. Regarding `COc1cccc2c(Nc3ccc4[nH]c(C(=O)N/N=C/c5ccc(SC)cc5)cc4c3)cc(C)nc12`, the inhibition result with HepG2 [1] is “Active”. In addition, the outcome in the data set with Mus musculus, in the data set with HepG2 [3], in the data set on HepG2 [5], in the data set on HepG2 [6], in the data set with HepG2 [10] and with HepG2 [11] was Active. Also, the result in the data set with HepG2 [2] was inactive. For the same compound, the Kd in [4] was 1340 nM. The Activity result in the data set on SMMC-7721 was “Dose-dependent effect”; in data set [7] it was “Tde”; in the data set with HepG2 [8] it was 0.16%; in data set [9], “Non-Toxic”; with QGY-7703 it was “Dose-dependent effect”; with HepG2 [13], 0.24 g. For the same compound, the half-maximal inhibitory concentration (IC50) in the data set with HepG2 [12] worked out at 600 nM.
